Screens as filed in PubChem BioAssay.
Dynein transport: dynein cargo transport inhibition; 3617.4 mouse cells, GR-EGFP nuclear translocation imaging; test concentration mostly 20 µM; stimulated with dexamethasone, 1 µM; active compounds read low; z-score, hits read low; 0.47% of 220,000 active; AID 1381;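 active = plate z-score of nuclear minus cytoplasmic receptor signal below a set negative limit, without overly bright fluorescence or cell loss, cut at about -3.5 in these data, passing the limit was not always enough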;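 note: z-score of nuclear minus cytoplasmic ring GR-EGFP intensity difference per well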
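Buffer or medium: tet-free, stripped-serum medium; reagent: dexamethasone at 1.0 µM final, 30 min; incubation: 48 h induction, 1 h compound, 30 min dex at 37 °C; measured by: formaldehyde fixation, Hoechst nuclear stain, 10x automated fluorescence imaging; read-out: nuclear-to-cytoplasmic GR-EGFP distribution per well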
zVAD death inh: L929 zVAD cell death inhibition | L929 zVAD necroptosis rescue, ATP luminescence, 24 h; with zVAD 60 µM | viability rescue, % at 10 µM | 0.38% of 220,000 active;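 active = activation, scaled between plate controls, above about 75%, limit read from the data; inactive = activation under that limit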
MDM2 E3 inh: Mdm2 E3 ligase (human) inhibition. Q00987. cell-based MDM2 ubiquitination luciferase reporter, 2 h; 0 = plate control, 100 = twice control, blank-subtracted. signal enhancement, % at 5 µM. 0.11% of 210,000 active;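 active = signal enhancement of 30% or more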;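 note: luminescence tracks abundance of the self-degrading MDM2-luciferase fusion protein; higher signal means inhibition of MDM2 E3 ligase activity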
Target sequence (Q00987 whole entry, looked up, the tested form may be a part): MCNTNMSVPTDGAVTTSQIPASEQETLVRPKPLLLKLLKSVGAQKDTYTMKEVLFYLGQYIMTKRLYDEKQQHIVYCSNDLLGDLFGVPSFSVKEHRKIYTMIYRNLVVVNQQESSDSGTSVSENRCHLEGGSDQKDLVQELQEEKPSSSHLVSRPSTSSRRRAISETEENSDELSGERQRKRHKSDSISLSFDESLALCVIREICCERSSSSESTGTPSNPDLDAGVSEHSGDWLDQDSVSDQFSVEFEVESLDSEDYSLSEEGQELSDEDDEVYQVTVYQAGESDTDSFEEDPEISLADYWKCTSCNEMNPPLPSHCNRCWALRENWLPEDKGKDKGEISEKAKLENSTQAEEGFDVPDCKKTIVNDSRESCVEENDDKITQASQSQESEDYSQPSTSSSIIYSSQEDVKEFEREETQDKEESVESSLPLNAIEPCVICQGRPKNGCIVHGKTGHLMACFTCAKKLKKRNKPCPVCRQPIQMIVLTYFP
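Test system: stable mammalian line carrying autodegrading MDM2–luciferase fusion reporter; quantity: 2000 cells in each well; times: 4 h cell settling then 2 h compound exposure, 37 °C; detection: luminescence with SteadyLite reagent, 15 min at room temperature; evaluation: percent signal gain over controls, blank-subtracted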
TNF death inh: TNF-alpha cell death inhibition in Jurkat FADD-/- cells. Jurkat FADD-/- TNF necroptosis rescue, ATP luminescence, 24 h; 0 = TNF only, 100 = no-TNF cells. activation (protection from cell death), % at 10 µM. 0.068% of 220,000 active;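 active = activation, meaning protection from cell death, of at least 50% relative to plate controls; inactive = activation below 50%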;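 note: necroptosis triggered by 40 ng/mL TNF-alpha added together with compound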
Autophagy HCS: modulators of autophagy. calls only at 10 µM (by protocol). 0.98% of 190,000 active. MEF GFP-LC3 puncta imaging; test concentration mostly 10 µM. AID 463193;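 active = percentage of spot-positive cells more than 3 SD above its plate mean, without a fluorescence outlier flag or 80% toxicity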
zVAD necrop conf: confirmed blocker of zVAD induced death in L929 cells; shares compounds with zVAD death inh; L929 zVAD-induced necroptosis rescue, ATP luminescence, 24 h; activation (protection from necroptosis), % at 10 µM; 16% of 760 active;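 active = mean protection from necroptosis of at least 50% over duplicate tests; inactive = mean protection below 50%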
Numbers stand for hits; n = inactive; x = no result given; + = active, no number. Hits are enriched below; roughly 1.8% of the tested compounds scored in any of these assays.

SMILES	Dynein transport	zVAD death inh	MDM2 E3 inh	TNF death inh	Autophagy HCS	zVAD necrop conf
Cc1ccc2c(C)nc(Nc3nc(CSc4nc5ccccc5[nH]4)cc(=O)[nH]3)nc2c1	n	87	n	n	n	53
Cc1ccc(NC(=O)C(OC(=O)c2ccc(NC(N)=O)cc2)c2ccccc2)cc1Cl (stereo unspecified)	n	85.1	n	n	n	69.8
CCN(CCO)c1ccc(N=Nc2cc(C)[nH]n2)cc1	n	85	n	n	x	n
O=C(Nc1cnccn1)Nc1ccc(Cl)cc1Cl	n	80.1	n	n	n	n
CCOC(=O)Cn1nc(C)n(-c2ccc(F)cc2)c1=O	n	n	n	n	n	x
Cc1cccc2nc3c(nc12)-c1ccccc1C3=O	n	n	x	n	x	x
Cc1ccc2c(c1)C1CN(C)CCC1N2C(=O)Nc1ccc(Cl)cc1 (stereo unspecified)	n	81.9	n	n	n	n
COc1ccc(S(=O)(=O)NCc2ccc(C(=O)N3CCc4ccccc4C3)cc2)cc1	n	n	n	n	n	x
Cn1c(=O)c2c(nc(N/N=C/c3ccc(OC(=O)c4ccco4)cc3)n2Cc2ccccc2Cl)n(C)c1=O	n	n	n	n	n	x
Cc1ccc(Nc2nc(OC(C(F)(F)F)C(F)(F)F)nc(N3CCOCC3)n2)cc1	n	88.2	n	n	n	n
O=c1c2ccccc2sn1-c1ccc(S(=O)(=O)N2CCCC2)cc1	n	n	n	n	n	x
c1ccc2c3c([nH]c2c1)-c1[nH]ncc1CC3	n	91.0	n	95.4	n	93.1
Fc1cccc(F)c1/C=N/Nc1ccccn1	n	90.3	n	n	n	n
Cc1ccc(NC(=O)C(OC(=O)c2ccccc2Cl)c2ccccc2)cc1Cl (stereo unspecified)	n	n	n	n	n	x
CNC(=O)CSc1nnc(-c2ccccc2F)n1CCc1ccccc1	n	n	n	n	x	x
Cc1ccc(CNC(=O)Cn2cccc2C(=O)c2ccccc2C)cc1	n	n	n	n	n	x
COc1ccccc1NC(=O)c1ccc(-c2nn(C)c(=O)c3ccccc23)cc1	n	78	n	n	n	n
CC(C)(C)c1csc(N/N=C/c2cccnc2)n1	n	77	n	n	n	n
CSc1nc2ccc(S(=O)(=O)N3CCCCC3)cc2s1	n	n	n	n	n	x
Cc1nnsc1SCCNC(=O)Nc1ccc(Cl)cc1	n	78.8	n	n	n	n
COc1ccc(S(=O)(=O)NCC2CCCN(C(=O)c3ccccc3)C2)cc1 (stereo unspecified)	n	n	n	n	n	x
COc1ccc(OCCC(=O)NCC23CC4CC(CC(C4)C2)C3)cc1	n	94.4	n	n	n	n
Cc1ccc(CNC(=O)C2CCCN(S(=O)(=O)c3c(C)noc3/C=C/N(C)C)C2)cc1 (stereo unspecified)	n	n	x	n	x	x
CSc1sc(C(=O)NC(=O)NCc2ccncc2)c(C)c1-c1ccon1	n	n	n	n	x	x
Cc1ccc(Nc2nnc(SCC(=O)N(C)C3CCS(=O)(=O)C3)s2)cc1 (stereo unspecified)	n	n	n	n	n	x
SMILES	Dynein transport	zVAD death inh	MDM2 E3 inh	TNF death inh	Autophagy HCS	zVAD necrop conf
COc1cc(/C=N/NC(=O)c2ccccc2O)ccc1OC(=O)CC1SC(=O)NC1=O (stereo unspecified)	n	n	n	n	x	x
CCNc1nc(NCC)nc(Oc2ccc(N)cc2)n1	n	78	n	n	n	n
Cc1ccc(NC(=O)CN2C(=O)N/C(=C/c3ccc(C)s3)C2=O)cc1	n	n	n	n	+	x
CC(C)OCCCN1CN(S(=O)(=O)c2cccs2)c2nc3ccccc3nc21	n	n	n	n	x	x
O=C(NC(=S)NCc1nc2ccccc2[nH]1)c1ccc(F)cc1	n	84	n	n	n	n
COC(=O)c1ccn(Cc2ccccc2Cl)n1	n	90	n	100	n	81
S=C(Nc1ccc(Br)cc1Cl)NN1CCOCC1	n	n	n	n	n	x
O=C(Oc1ccc(-c2cnc3ccccc3n2)cc1)c1ccc(Br)o1	n	85.5	n	n	n	n
COC(=O)C1C(=O)C(C(=O)/C=C/c2ccccc2)C(=O)CC1(C)C (stereo unspecified)	n	81.2	n	n	n	n
O=C(Nc1nccs1)c1ccc(S(=O)(=O)N2CCCCC2)cc1	n	104	n	52	n	77
COc1cc(OC)cc(C(=O)NCCC(=O)NCCc2ccc(OC)c(OC)c2)c1	n	n	n	n	n	x
CC(C(=O)Nc1nncs1)N1C(=O)C2C3C=CC(C3)C2C1=O (stereo unspecified)	n	78	n	n	n	n
O=C(N/N=C\c1cccc(Cl)c1)c1n[nH]c2c1CCCC2	n	83	n	n	n	n
Cc1cccc(NC(=O)Nc2ccc(C)c(C)c2)n1	n	75.0	n	n	n	n
